Measurements gathered from unrelated publications.
Each line is one published result; the experiments were not run side by side.
Sample: plasma
Route: intravenous

CC(=O)c1c(C)c2cnc(Nc3ccc(N4CCNCC4)cn3)nc2n(C2CCCC2)c1=O  Vd (male Sprague-Dawley rat; 5 mg/kg): 3.3 L/kg
C[C@H]1CN(c2ccc(C3CCC(=O)NC3=O)cc2F)CCN1CC12CCC(NS(=O)(=O)c3ccc(Nc4ncc(C(F)(F)F)c(N5CCC[C@](C)(O)C5)n4)c(F)c3)(CC1)CO2 (stereo partly shown)  Vd (rat; 2 mg/kg): 4 L/kg
Cn1c(=O)c2[nH]cnc2n(C)c1=O  Vd (male Sprague-Dawley rat; 22.5 mg/kg): 1.52 L/kg
C=CCn1c(=O)c2cnc(Nc3ccc(N4CCN(C)CC4)cc3)nc2n1-c1ccc2c(n1)[C@@](O)(CC)CC2  Vd (rat; 3 mg/kg): 2.8 L/kg
COCC(=O)N1CCC[C@H](C(=O)NCc2nc(-c3ccccc3)cs2)C1  Vd (male Sprague-Dawley rat; 1 mg/kg): 0.18 L/kg
Cc1cc(S(=O)(=O)N[C@H]2CC[C@H](CN3CCN(c4cccc(NC5CCC(=O)NC5=O)c4)CC3)CC2)ccc1Nc1ncc(C(F)(F)F)c(N2CCC[C@](C)(O)C2)n1 (stereo partly shown)  Vd (rat; 2 mg/kg): 10 L/kg
Cc1nc(Nc2ncc(C(=O)Nc3c(C)cccc3Cl)s2)cc(N2CC[C@H](O)C2)n1  Vd (male Sprague-Dawley rat; 1 mg/kg): 0.9 L/kg
CCONC(=O)N1CCC[C@H](C(=O)NCc2nc(-c3ccc(C#N)cc3)cs2)C1  Vd (male Sprague-Dawley rat; 1 mg/kg): 0.45 L/kg
C[C@H]1Oc2cc(cnc2N)-c2c(nn(C)c2C#N)CN(C)C(=O)c2ccc(F)cc21  Vd (Sprague-Dawley rat; 1 mg/kg, single dose): 2 L/kg
C[C@]1(O)CCCN(c2nc(Nc3ccc(S(=O)(=O)N[C@H]4CC[C@H](CN5CCN(c6ccc(C7CCC(=O)NC7=O)cc6F)CC5)CC4)cc3F)ncc2C(F)(F)F)C1 (stereo partly shown)  Vd (rat; 2 mg/kg): 4 L/kg
[2H]c1cc(C)c(NC(=O)c2cnc(Nc3cc(N4CC[C@H](O)C4)nc(C)n3)s2)c(Cl)c1  Vd (male Sprague-Dawley rat; 1 mg/kg): 1.1 L/kg
COCC(=O)N1CCC[C@H](C(=O)NCc2nc(-c3ccc(C#N)cc3)cs2)C1  Vd (male Sprague-Dawley rat; 1 mg/kg): 0.18 L/kg
Cc1cc(S(=O)(=O)N[C@H]2CC[C@H](N3CCN(CC4CCN(c5cccc6c5n(C)c(=O)n6C5CCC(=O)NC5=O)CC4)CC3)CC2)ccc1Nc1ncc(C(F)(F)F)c(N2CCC[C@](C)(O)C2)n1 (stereo partly shown)  Vd (rat; 2 mg/kg): 10 L/kg
Cc1nc(Nc2ncc(C(=O)Nc3c(C)cccc3Cl)s2)cc(N2CC[C@@H](N)C2)n1  Vd (male Sprague-Dawley rat; 1 mg/kg): 32.8 L/kg
C[C@]1(O)CCCN(c2nc(Nc3ccc(S(=O)(=O)N[C@H]4CC[C@H](CN5CCN(c6ccc(C7CCC(=O)NC7=O)c(F)c6)CC5)CC4)cc3F)ncc2C(F)(F)F)C1 (stereo partly shown)  Vd (rat; 2 mg/kg): 3 L/kg
Cc1nc(Nc2ncc(C(=O)Nc3c(C)cccc3Cl)s2)cc(N2CCN(CCO)CC2)n1  Vd (male Sprague-Dawley rat; 1 mg/kg, single dose): 2.4 L/kg
